Reference: ChEMBL document CHEMBL1131102, “A new series of highly potent growth hormone-releasing peptides derived from ipamorelin” (J Med Chem, 1998)
Values joined by “and” are separate entries in the source; they are usually repeats but may differ in a detail not shown here. Equal entries are not always repeated. Non-standard residues stand in square brackets, D forms with d. Residues, ends and D or L forms follow the SMILES beside them. d2Nal = N[C@H](Cc1ccc2ccccc2c1)C(=O)O; 3Amb = NCc1cccc(C(=O)O)c1; Aib = CC(C)(N)C(=O)O

Legend:
Rattus norvegicus [1] = species: Rattus norvegicus; test: Tested in vitro for GH-releasing potency against rat pituitary cells.; assay type: functional; conditions: Pituitary gland cell
Outline: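 Rat pituitaries were trypsin-dispersed into single cells and cultured 3 days, then washed and stimulated 15 min with secretagogue. Supernatant GH was measured by rat GH SPA. EC50 came from a Hill fit of release above basal; Emax as % of GHRP-6 maximum. Mean ± SEM of 1–5 experiments.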

Rattus norvegicus [2] = test: Compound was tested in vivo for GH-releasing potency against anesthetized female rats; assay type: functional
Outline: (§1)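 Male or female rats (250 ± 25 g) were anesthetized with pentobarbital ip (50 mg/mL, 1.2 mL/kg). After 15 min, orbital blood was taken, then compound was given as an iv tail-vein bolus (2 mL/kg) and blood sampled again at 10 min. Rat GH was assayed in heparinized plasma. At least five doses, six rats per dose. ED50 by Hill fit; Emax as % of GHRP-6.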

Rattus norvegicus [3] = test: (§2) Tested in vivo for GH-releasing potency against anesthetized male rats; assay type: functional; outline: as §1
Rattus norvegicus [4] = test: as §2; assay type: functional; set-up: unit not given here; outline: as §1
Canis familiaris [5] = test: Area under curve was measured after po administration into Beagle dog; assay type: ADME, organism-based, Canis lupus familiaris; conditions: in vivo
Outline: (§3)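 Fasted (overnight) male and female Beagle dogs; dosed po by gavage (2.7 or 1.8 mg/kg) and iv as a hind-leg-vein bolus (0.5 mg/kg), with a 1-week washout between routes. Vehicle was citrate/phosphate buffer, pH 5.0. EDTA blood was drawn from a front-leg vein up to 6 h. Plasma compound was measured by HPLC-UV after solid-phase extraction. AUC(0–6 h); f = AUCpo·doseiv/(AUCiv·dosepo).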

Canis familiaris [6] = test: Area under curve was measured after iv administration into Beagle dog; assay type: ADME, organism-based, Canis lupus familiaris; conditions: in vivo; outline: as §3
Canis familiaris [7] = test: Basal GH release was measured after 0.5 mg/kg iv administration into Beagle dogs; assay type: functional, Canis lupus familiaris
Outline: (§4)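 Fasted (overnight) Beagle dogs were given compound in citrate/phosphate buffer, pH 5.0, either as a 0.5 mg/kg iv bolus in a hind-leg vein or by po gavage (2.7 or 1.8 mg/kg). Iv and po dosing were separated by a 1-week washout. EDTA blood was drawn from a front-leg vein at intervals up to 6 h. Plasma GH was measured by porcine GH ELISA.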

Canis familiaris [8] = test: Basal GH release was measured after 1.8 mg/kg po administration into Beagle dogs; assay type: functional, Canis lupus familiaris; outline: as §4
Sus scrofa [9] = species: Sus scrofa; test: (§5) Compound was tested for GH-releasing potency against female Danish slaughter swine.; assay type: functional, organism-based
Outline: (§6)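 Swine with jugular catheters received single iv injections in increasing doses (range 0.03–500 nmol/kg), five doses per experiment at 24-h intervals. Vehicle was phosphate/citrate buffer diluted in saline with 0.5% porcine serum albumin. Blood was sampled from 1 h before to 3 h after dosing; pGH by ELISA. Basal-adjusted Cmax was fitted (Hill or Michaelis–Menten) for ED50; six swine.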

[10] = Oral bioavailability in dog (Beagle); assay type: ADME, organism-based, Canis lupus familiaris; conditions: in vivo; outline: as §3
Sus scrofa [11] = species: Sus scrofa; test: as §5; assay type: functional; outline: as §6
Rattus norvegicus [12] = test: Tested in vivo for GH-releasing potency against anesthetized female rats; assay type: functional; outline: as §1
Canis familiaris [13] = test: Basal GH release was measured after 2.7 mg/kg po administration into Beagle dogs; assay type: functional, Canis lupus familiaris; outline: as §4
[14] = Rattus norvegicus, read-out: Emax

CNC(=O)[C@@H](Cc1ccccc1)N(C)C(=O)[C@@H](Cc1ccc2ccccc2c1)N(C)C(=O)[C@H](Cc1c[nH]cn1)NC(=O)C(C)(C)N
EC50 (Rattus norvegicus [1]): 3.8 nM | Emax (Rattus norvegicus [1]): 110%

CN(C(=O)[C@H](Cc1c[nH]cn1)NC(=O)C(C)(C)N)[C@H](Cc1ccc2ccccc2c1)C(=O)N(C)[C@H](Cc1ccccc1)C(=O)N[C@@H](CCCCN)C(N)=O
ED50 (Rattus norvegicus [2]): 14 nmol/kg | EC50 (Rattus norvegicus [1]): 1.5 nM | Emax (Rattus norvegicus [1]): 85%

CN(C(=O)[C@@H](Cc1ccc2ccccc2c1)NC(=O)[C@H](Cc1c[nH]cn1)NC(=O)C(C)(C)N)[C@H](Cc1ccccc1)C(=O)N[C@@H](CCCCN)C(N)=O
Emax (Rattus norvegicus [3]): 90% | ED50 (Rattus norvegicus [4]): 1.8 | EC50 (Rattus norvegicus [1]): 2 nM | Emax (Rattus norvegicus [1]): 100%

CN(C(=O)c1cccc(CN)c1)[C@H](Cc1ccc2ccccc2c1)C(=O)N(C)[C@H](Cc1ccccc1)C(N)=O
EC50 (Rattus norvegicus [1]): 115 nM | Emax (Rattus norvegicus [1]): 85%

CN(C(=O)[C@@H](Cc1ccc2ccccc2c1)NC(=O)c1cccc(CN)c1)[C@H](Cc1ccccc1)C(=O)N[C@@H](CCCCN)C(N)=O
AUC (Canis familiaris [5]): 48 ng·h/mL | AUC (Canis familiaris [6]): 137 ng·h/mL | Basal GH (Canis familiaris [7]): 1.2 ng/mL | Basal GH (Canis familiaris [8]): 1.2 ng/mL | Emax (Rattus norvegicus [3]): 90% | ED50 (Sus scrofa [9]): 2 nM/kg | ED50 (Rattus norvegicus [4]): 80 | EC50 (Rattus norvegicus [1]): 0.5 nM | Emax (Rattus norvegicus [1]): 80% | bioavailability [10]: 10% | Emax (Sus scrofa [11]): 70%

CNCc1cccc(C(=O)N[C@H](Cc2ccc3ccccc3c2)C(=O)N[C@H](Cc2ccccc2)C(=O)N[C@@H](CCCCN)C(N)=O)c1
Emax (Rattus norvegicus [3]): 30% | ED50 (Rattus norvegicus [4]): 65 | EC50 (Rattus norvegicus [1]): 10 nM | Emax (Rattus norvegicus [1]): 85%

NCCCC[C@H](NC(=O)[C@@H](Cc1ccccc1)NC(=O)[C@@H](Cc1ccc2ccccc2c1)NC(=O)c1ccccc1CN)C(N)=O
EC50 (Rattus norvegicus [1]): 85 nM | Emax (Rattus norvegicus [1]): 60%

CN(C(=O)[C@@H](Cc1ccc2ccccc2c1)N(C)C(=O)c1cccc(CN)c1)[C@@H](CO)Cc1ccccc1
ED50 (Rattus norvegicus [2]): > 1000 nmol/kg | EC50 (Rattus norvegicus [1]): 265 nM | Emax (Rattus norvegicus [1]): 75%

NCCCC[C@H](NC(=O)[C@@H](Cc1ccccc1)NC(=O)[C@@H](Cc1ccc2ccccc2c1)NC(=O)c1ccc(CN)cc1)C(N)=O
EC50 (Rattus norvegicus [1]): 110 nM | Emax (Rattus norvegicus [1]): 50%

CN(C(=O)[C@@H](Cc1ccc2ccccc2c1)NC(=O)c1cccc(CN)c1)[C@H](Cc1ccccc1)C(N)=O
ED50 (Rattus norvegicus [2]): > 1000 nmol/kg | EC50 (Rattus norvegicus [1]): 170 nM | Emax (Rattus norvegicus [1]): 85%

CN(C(=O)c1cccc(CN)c1)[C@H](Cc1ccc2ccccc2c1)C(=O)N(C)[C@H](Cc1ccccc1)C(=O)N[C@@H](CCCCN)C(N)=O
Emax (Rattus norvegicus [12]; [14]): 100% | ED50 (Rattus norvegicus [2]): 146 nmol/kg | EC50 (Rattus norvegicus [1]): 5 nM | Emax (Rattus norvegicus [1]): 80%

CNC(=O)[C@@H](Cc1ccccc1)N(C)C(=O)[C@@H](Cc1ccc2ccccc2c1)N(C)C(=O)c1cccc(CN)c1
EC50 (Rattus norvegicus [1]): 40 nM | Emax (Rattus norvegicus [1]): 110%

C[C@H](NC(=O)[C@@H](Cc1c[nH]c2ccccc12)NC(=O)[C@@H](N)Cc1c[nH]cn1)C(=O)N[C@@H](Cc1c[nH]c2ccccc12)C(=O)N[C@H](Cc1ccccc1)C(=O)N[C@@H](CCCCN)C(N)=O (H-H[dW]AW[dF]K-NH2)
Emax (Rattus norvegicus [12]): 60% and 100% | EC50 (Rattus norvegicus [1]): 2.2 nM | Emax (Rattus norvegicus [1]): 100% | ED50 (Sus scrofa [11]): 0.0039 µmol/kg | Emax (Sus scrofa [11]): 100%

NCCCC[C@H](NC(=O)[C@@H](Cc1ccccc1)NC(=O)[C@@H](Cc1ccc2ccccc2c1)NC(=O)c1cccc(CN)c1)C(N)=O (H-[3Amb][d2Nal][dF]K-NH2)
ED50 (Rattus norvegicus [4]): >4800 | Emax (Rattus norvegicus [1]): 85%

CC(C)(N)C(=O)N[C@@H](Cc1c[nH]cn1)C(=O)N[C@H](Cc1ccc2ccccc2c1)C(=O)N[C@H](Cc1ccccc1)C(=O)N[C@@H](CCCCN)C(N)=O [IPAMORELIN] (H-[Aib]H[d2Nal][dF]K-NH2)
Basal GH (Canis familiaris [7]): 1.6 ng/mL | Emax (Rattus norvegicus [3]): 120% | ED50 (Rattus norvegicus [4]): 85 | EC50 (Rattus norvegicus [1]): 1.3 nM | Emax (Rattus norvegicus [1]): 85% | Basal GH (Canis familiaris [13]): 5.4 ng/mL | bioavailability [10]: 4% | ED50 (Sus scrofa [11]): 0.0023 µmol/kg | Emax (Sus scrofa [11]): 88%

C[C@H](NC(=O)[C@@H](Cc1ccc2ccccc2c1)NC(=O)[C@@H](C)N)C(=O)N[C@@H](Cc1c[nH]c2ccccc12)C(=O)N[C@H](Cc1ccccc1)C(=O)N[C@@H](CCCCN)C(N)=O [PRALMORELIN] (H-[dA][d2Nal]AW[dF]K-NH2)
Emax (Rattus norvegicus [12]): 90% | Emax (Rattus norvegicus [12]; [14]): 100% | EC50 (Rattus norvegicus [1]): 1.8 nM | Emax (Rattus norvegicus [1]): 85% | ED50 (Sus scrofa [11]): 0.0006 µmol/kg | Emax (Sus scrofa [11]): 75%
